The record followed here is ChEMBL document CHEMBL5523688, “Selective targeting of human TET1 by cyclic peptide inhibitors: Insights from biochemical profiling” (Bioorg Med Chem, 2024).

The pIC50 is −log10 of the IC50, conventionally taken in molar units.

Test [1] has as its target T1, Methylcytosine dioxygenase TET1 (Homo sapiens, UniProt Q8NFU7). The experiment in a line: Inhibition of N-terminal 3xFlag-tagged recombinant human TET1 catalytic domain (E1418 to V2136 residues) expressed in baculovirus infected Sf9 cells using 5-methylcytosine as substrate assessed as change in pIC50 preincubated for 10 mins followed by substrate and DNA-cofactor addition measured after 30 mins by Alphascreen assay. Particulars: time 40.0 min. The gist of the method: (§1)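 TET1 catalytic domain (E1418–V2136, Sf9 baculovirus) at 2 nM was preincubated 10 min with inhibitor (1% DMSO) in HEPES 50 mM pH 7.3, 150 mM NaCl, 0.1% BSA, 0.01% Tween-20. Reaction was started with ascorbate 200 µM, Fe(II) 20 µM, 2OG 20 µM and 5mC ssDNA 10 nM, run 30 min, then EDTA-quenched. Anti-5hmC antibody with AlphaScreen beads, 45–60 min, luminescence read. Three independent replicates.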
For orientation: Alpha assays give light when donor and acceptor beads are brought close together.

Test [2] has as its target T1, Methylcytosine dioxygenase TET1. Kind of test: Inhibition of N-terminal 3xFlag-tagged recombinant human TET1 catalytic domain (E1418 to V2136 residues) expressed in baculovirus infected Sf9 cells using 5-methylcytosine as substrate preincubated for 10 mins followed by substrate and DNA-cofactor addition measured after 30 mins by Alphascreen assay. The following applies: read-out: pIC50 (converted). Put shortly: as §1

Test [3] concerns Methylcytosine dioxygenase TET2 (Homo sapiens), Q6N021 [UNDEFINED MUTATION]. Particulars: time 20.0 min.
Test [4] deals with T2, Methylcytosine dioxygenase TET2 (Homo sapiens, UniProt Q6N021). Kind of test: Inhibition of N-terminal His-tagged recombinant human TET2 catalytic domain LCIdel mutant (D1129 to G1936 residues with Y1481 to N1843 replaced by 3 x GGGGS linker) expressed in Escherichia coli BL21 (DE3) using 5-methylcytosine as substrate preincubated for 10 mins followed by substrate and DNA-cofactor addition measured after 10 mins by Alphascreen assay.

The target in test [5] is T3, Methylcytosine dioxygenase TET3 (Homo sapiens, UniProt O43151). Kind of test: Inhibition of recombinant human TET3 catalytic domain (E824 to I1795 residues) expressed in baculovirus infected Sf9 cells using 5-methylcytosine as substrate assessed as change in pIC50 preincubated for 10 mins followed by substrate and DNA-cofactor addition measured after 10 mins by Alphascreen assay. Particulars: time 20.0 min.

The target of test [6] is T3, Methylcytosine dioxygenase TET3. Kind of test: Inhibition of recombinant human TET3 catalytic domain (E824 to I1795 residues) expressed in baculovirus infected Sf9 cells using 5-methylcytosine as substrate preincubated for 10 mins followed by substrate and DNA-cofactor addition measured after 10 mins by Alphascreen assay. Particulars: read-out: pIC50 (converted).
Test [7] has as its target Methylcytosine dioxygenase TET1 (Mus musculus, UniProt Q3URK3). Kind of test: Inhibition of recombinant mouse TET1 catalytic domain (E1367 to V2039 residues) expressed in baculovirus expression system using 5-methylcytosine as substrate preincubated for 10 mins followed by substrate and DNA-cofactor addition measured after 9 mins by Alphascreen assay. The gist of the method:
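Murine Tet1 catalytic domain (E1367–V2039, High Five baculovirus) at 2 nM was preincubated 10 min with inhibitor (1% DMSO) in HEPES 50 mM pH 7.3, NaCl 150 mM, BSA 0.1%, Tween-20 0.01%. Ascorbate 200 µM, Fe(II) 20 µM, 2OG 20 µM and 5mC ssDNA 10 nM were added; reaction ran 9 min, then EDTA-quenched. AlphaScreen anti-5hmC detection by luminescence.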

The target in test [8] is T2, Methylcytosine dioxygenase TET2. Kind of test: Inhibition of N-terminal His-tagged recombinant human TET2 catalytic domain LCIdel mutant (D1129 to G1936 residues with Y1481 to N1843 replaced by 3 x GGGGS linker) expressed in Escherichia coli BL21 (DE3) using 5-methylcytosine as substrate preincubated for 10 mins followed by substrate and DNA-cofactor addition measured after 12 mins by SPE-MS analysis.

Molecules are shown by their SMILES. Where only a bound is given, the exact number is not on record here.

T3 sequence (O43151 whole entry, the tested form may be a part): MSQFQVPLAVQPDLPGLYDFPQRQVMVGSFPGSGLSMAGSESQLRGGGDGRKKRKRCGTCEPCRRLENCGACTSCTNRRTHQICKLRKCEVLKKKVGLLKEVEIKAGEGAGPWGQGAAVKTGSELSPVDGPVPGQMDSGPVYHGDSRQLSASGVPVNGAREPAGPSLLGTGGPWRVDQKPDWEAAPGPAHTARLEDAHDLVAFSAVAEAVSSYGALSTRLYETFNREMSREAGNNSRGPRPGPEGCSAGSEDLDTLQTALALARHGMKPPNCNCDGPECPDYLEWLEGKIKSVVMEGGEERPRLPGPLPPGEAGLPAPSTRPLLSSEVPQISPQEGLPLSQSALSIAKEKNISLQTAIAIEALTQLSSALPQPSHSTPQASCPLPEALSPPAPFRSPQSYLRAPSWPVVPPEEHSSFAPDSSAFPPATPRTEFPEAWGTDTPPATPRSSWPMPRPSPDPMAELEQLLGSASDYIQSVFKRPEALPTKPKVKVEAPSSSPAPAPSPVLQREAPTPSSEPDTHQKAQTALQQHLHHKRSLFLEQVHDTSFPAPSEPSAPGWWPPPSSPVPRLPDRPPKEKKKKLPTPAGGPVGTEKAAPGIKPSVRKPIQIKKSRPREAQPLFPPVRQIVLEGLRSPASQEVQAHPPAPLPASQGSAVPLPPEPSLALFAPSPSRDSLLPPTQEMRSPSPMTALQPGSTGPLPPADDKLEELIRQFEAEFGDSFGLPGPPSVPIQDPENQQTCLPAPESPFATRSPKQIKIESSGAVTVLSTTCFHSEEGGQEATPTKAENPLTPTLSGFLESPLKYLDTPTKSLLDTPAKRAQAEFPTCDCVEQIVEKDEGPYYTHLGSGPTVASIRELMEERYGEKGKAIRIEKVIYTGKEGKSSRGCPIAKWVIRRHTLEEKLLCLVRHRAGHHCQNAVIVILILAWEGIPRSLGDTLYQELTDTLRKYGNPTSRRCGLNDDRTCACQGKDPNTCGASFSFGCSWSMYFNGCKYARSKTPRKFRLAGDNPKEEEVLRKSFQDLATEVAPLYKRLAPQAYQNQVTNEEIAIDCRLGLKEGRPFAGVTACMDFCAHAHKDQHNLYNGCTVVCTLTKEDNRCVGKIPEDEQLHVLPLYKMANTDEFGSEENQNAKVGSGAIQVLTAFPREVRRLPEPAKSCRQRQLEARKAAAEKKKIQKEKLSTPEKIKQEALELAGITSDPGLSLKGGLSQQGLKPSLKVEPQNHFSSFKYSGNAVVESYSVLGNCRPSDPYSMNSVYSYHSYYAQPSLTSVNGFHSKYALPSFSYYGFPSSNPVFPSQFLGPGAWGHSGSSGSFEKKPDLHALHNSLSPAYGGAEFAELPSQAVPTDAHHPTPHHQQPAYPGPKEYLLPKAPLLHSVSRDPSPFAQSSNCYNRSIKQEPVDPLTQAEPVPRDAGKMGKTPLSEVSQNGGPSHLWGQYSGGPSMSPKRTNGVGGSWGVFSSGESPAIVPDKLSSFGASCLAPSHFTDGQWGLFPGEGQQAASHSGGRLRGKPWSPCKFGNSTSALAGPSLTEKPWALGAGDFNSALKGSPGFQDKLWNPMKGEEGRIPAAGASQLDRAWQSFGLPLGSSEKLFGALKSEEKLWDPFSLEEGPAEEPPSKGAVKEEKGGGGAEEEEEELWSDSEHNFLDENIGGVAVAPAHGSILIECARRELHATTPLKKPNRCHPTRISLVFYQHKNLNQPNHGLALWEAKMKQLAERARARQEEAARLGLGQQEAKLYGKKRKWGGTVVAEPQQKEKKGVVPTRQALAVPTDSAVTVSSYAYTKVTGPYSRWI

On to `CC[C@H](C)[C@@H]1NC(=O)[C@H](CC(C)C)NC(=O)[C@@H](Cc2ccc(O)cc2)NC(=O)CSC[C@@H](C(N)=O)NC(=O)[C@H](CO)NC(=O)[C@H](Cc2c[nH]cn2)NC(=O)[C@H](CCC(=O)O)NC(=O)[C@H](Cc2c[nH]c3ccccc23)NC(=O)[C@H](Cc2c[nH]c3ccccc23)NC(=O)[C@H]([C@@H](C)O)NC(=O)[C@H](Cc2ccc(O)cc2)NC(=O)[C@H](C)NC(=O)[C@H](C)NC(=O)[C@H](Cc2ccc(O)cc2)NC1=O`, for which the deltapIC50 was -0.52 in test [1], -0.07 in test [3] and -0.48 in test [5]. Also, the IC50 was 1.1 µM in test [2] and 16.2 µM in test [6]. Also, in test [4], the pIC50 was 4.63.

`CC[C@H](C)[C@@H]1NC(=O)[C@H](CC(C)C)NC(=O)[C@@H](Cc2ccc(O)cc2)NC(=O)CSC[C@@H](C(N)=O)NC(=O)[C@H](CO)NC(=O)[C@H](Cc2c[nH]cn2)NC(=O)[C@H](CCC(=O)O)NC(=O)[C@H](Cc2c[nH]c3ccccc23)NC(=O)[C@H](Cc2c[nH]c3ccccc23)NC(=O)[C@H]([C@@H](C)O)NC(=O)[C@H](C)NC(=O)[C@H](Cc2ccc(O)cc2)NC(=O)[C@H](C)NC(=O)[C@H](Cc2ccc(O)cc2)NC1=O`: the deltapIC50 in test [1] is -1.46; in test [3], -0.4; in test [5], -0.46. Also, the IC50 was 9.55 µM in test [2] and 15.5 µM in test [6]. Also, the pIC50 in test [4] was 4.3.

For the molecule `CC[C@H](C)[C@@H]1NC(=O)[C@H](CC(C)C)NC(=O)[C@@H](Cc2ccc(O)cc2)NC(=O)CSC[C@@H](C(N)=O)NC(=O)[C@H](CO)NC(=O)[C@H](Cc2c[nH]cn2)NC(=O)[C@H](CCC(=O)O)NC(=O)[C@H](Cc2c[nH]c3ccccc23)NC(=O)[C@H](Cc2c[nH]c3ccccc23)NC(=O)[C@H](C)NC(=O)[C@H](Cc2ccc(O)cc2)NC(=O)[C@H](Cc2ccc(O)cc2)NC(=O)[C@H](C)NC(=O)[C@H](Cc2ccc(O)cc2)NC1=O`, the deltapIC50 is -0.94 in test [1], -0.05 in test [3] and 0 in test [5]. The IC50 was 2.88 µM in test [2] and 5.25 µM in test [6]. The negative-log IC50 (pIC50) in test [4] amounted to 4.65.

In the case of `CC[C@H](C)[C@@H]1NC(=O)[C@H](CC(C)C)NC(=O)[C@@H](Cc2ccc(O)cc2)NC(=O)CSC[C@@H](C(N)=O)NC(=O)[C@H](CO)NC(=O)[C@H](Cc2c[nH]cn2)NC(=O)[C@H](CCC(=O)O)NC(=O)[C@H](Cc2c[nH]c3ccccc23)NC(=O)[C@H](Cc2c[nH]c3ccccc23)NC(=O)[C@H]([C@@H](C)O)NC(=O)[C@H](Cc2ccc(O)cc2)NC(=O)[C@H](Cc2ccc(O)cc2)NC(=O)[C@H](C)NC(=O)[C@H](C)NC1=O`, the deltapIC50 in test [1] is -1.51; in test [3], -0.48; in test [5] it was -0.47. Besides, the IC50 in test [2] is 10.7 µM; in test [6], 15.8 µM. For the same molecule, the pIC50 in test [4] is on record as 4.22.

Regarding `CC[C@H](C)[C@@H]1NC(=O)[C@H](CC(C)C)NC(=O)[C@@H](Cc2ccc(O)cc2)NC(=O)CSC[C@@H](C(N)=O)NC(=O)[C@H](CO)NC(=O)[C@H](Cc2c[nH]cn2)NC(=O)[C@H](CCC(=O)O)NC(=O)[C@H](Cc2c[nH]c3ccccc23)NC(=O)[C@H](C)NC(=O)[C@H]([C@@H](C)O)NC(=O)[C@H](Cc2ccc(O)cc2)NC(=O)[C@H](Cc2ccc(O)cc2)NC(=O)[C@H](C)NC(=O)[C@H](Cc2ccc(O)cc2)NC1=O`, the deltapIC50 in test [1] was -1.32; in test [3] it was -0.36; in test [5] it was -0.59. Besides, the figures for the IC50 in test [2] and in test [6] were 6.92 µM and 20.4 µM, respectively. For the same molecule, in test [4], the pIC50 was 4.34.

`CC[C@H](C)[C@@H]1NC(=O)[C@H](CC(C)C)NC(=O)[C@@H](Cc2ccc(O)cc2)NC(=O)CSC[C@@H](C(N)=O)NC(=O)[C@H](CO)NC(=O)[C@H](Cc2c[nH]cn2)NC(=O)[C@H](C)NC(=O)[C@H](Cc2c[nH]c3ccccc23)NC(=O)[C@H](Cc2c[nH]c3ccccc23)NC(=O)[C@H]([C@@H](C)O)NC(=O)[C@H](Cc2ccc(O)cc2)NC(=O)[C@H](Cc2ccc(O)cc2)NC(=O)[C@H](C)NC(=O)[C@H](Cc2ccc(O)cc2)NC1=O`: the deltapIC50 in test [1] is -0.72; in test [3], -0.55; in test [5], less than -1.28. Moreover, the IC50 is 1.74 µM in test [2] and greater than 100 µM in test [6]. The pIC50 in test [4] came to 4.14.

In the case of `CC[C@H](C)[C@@H]1NC(=O)[C@H](CC(C)C)NC(=O)[C@@H](Cc2ccc(O)cc2)NC(=O)CSC[C@@H](C(N)=O)NC(=O)[C@H](CO)NC(=O)[C@H](C)NC(=O)[C@H](CCC(=O)O)NC(=O)[C@H](Cc2c[nH]c3ccccc23)NC(=O)[C@H](Cc2c[nH]c3ccccc23)NC(=O)[C@H]([C@@H](C)O)NC(=O)[C@H](Cc2ccc(O)cc2)NC(=O)[C@H](Cc2ccc(O)cc2)NC(=O)[C@H](C)NC(=O)[C@H](Cc2ccc(O)cc2)NC1=O`, the deltapIC50 in test [1] was 0.23; in test [3], 0.23; in test [5] it was 0.24. The IC50 in test [2] was 0.195 µM; in test [6], 3.09 µM. In addition, the pIC50 in test [4] is given as 4.93.

On to `CC[C@H](C)[C@@H]1NC(=O)[C@H](CCC(N)=O)NC(=O)[C@H](Cc2ccc(O)cc2)NC(=O)[C@H](Cc2ccc(O)cc2)NC(=O)[C@H]([C@@H](C)O)NC(=O)[C@H](CCCCN)NC(=O)[C@H](C(C)C)NC(=O)[C@H](CCCNC(=N)N)NC(=O)[C@H](Cc2ccc(O)cc2)NC(=O)[C@@H](Cc2ccc(O)cc2)NC(=O)CSC[C@@H](C(N)=O)NC(=O)[C@H](CO)NC(=O)[C@H](C(C)C)NC(=O)[C@H](Cc2ccc(O)cc2)NC(=O)[C@H](C(C)C)NC(=O)[C@H](Cc2ccc(O)cc2)NC(=O)[C@H]([C@@H](C)O)NC1=O`, for which the values for the IC50 in test [2], in test [7] and in test [6] were 1.35 µM, 8.71 µM and 6.03 µM, respectively. This molecule had a deltapIC50 in test [3] of 0.39. Also, the pIC50 in test [4] amounted to 5.11; in test [8], 5.5.

For `CC(C)C[C@@H]1NC(=O)[C@H](Cc2ccc(O)cc2)NC(=O)[C@H](Cc2c[nH]c3ccccc23)NC(=O)[C@@H](Cc2ccc(O)cc2)NC(=O)CSC[C@@H](C(N)=O)NC(=O)[C@H](Cc2ccccc2)NC(=O)[C@H](Cc2c[nH]c3ccccc23)NC(=O)[C@@H]2CCCN2C(=O)[C@H](C(C)C)NC(=O)[C@H](CCCNC(=N)N)NC(=O)[C@H](Cc2ccc(O)cc2)NC(=O)[C@H](CO)NC(=O)[C@@H]2CCCN2C1=O`, the IC50 in test [2] was 0.174 µM; in test [7], 3.47 µM; in test [6], 2.4 µM. Further, the deltapIC50 in test [3] was -0.3. Also, the pIC50 came out at 5.49 in test [4] and 5.19 in test [8].

Consider `CC[C@H](C)[C@@H]1NC(=O)[C@H](CCCNC(=N)N)NC(=O)[C@@H](Cc2ccc(O)cc2)NC(=O)CSC[C@@H](C(N)=O)NC(=O)[C@H](Cc2ccc(O)cc2)NC(=O)[C@H](C(C)C)NC(=O)[C@H](CC(N)=O)NC(=O)[C@H](Cc2c[nH]c3ccccc23)NC(=O)[C@H](Cc2c[nH]c3ccccc23)NC(=O)[C@H]([C@@H](C)O)NC(=O)[C@H](Cc2ccc(O)cc2)NC(=O)[C@H](Cc2ccccc2)NC(=O)[C@H](CC(C)C)NC(=O)[C@H](Cc2ccc(O)cc2)NC1=O`, for which the IC50 is 1.15 µM in test [2], 3.39 µM in test [7] and 2.4 µM in test [6]. Further, in test [3], the deltapIC50 turned out to be 0.02. The results for the pIC50 in test [4] and in test [8] were 5.59 and 5.61, respectively.

For the molecule `CC[C@H](C)[C@@H]1NC(=O)[C@H](Cc2ccccc2)NC(=O)[C@H](Cc2ccc(O)cc2)NC(=O)[C@H](CC(C)C)NC(=O)[C@H](CCCNC(=N)N)NC(=O)[C@H](C)NC(=O)[C@H](Cc2c[nH]c3ccccc23)NC(=O)[C@H](Cc2c[nH]c3ccccc23)NC(=O)[C@@H]2CCCN2C(=O)[C@H](C(C)C)NC(=O)[C@H](Cc2ccc(O)cc2)NC(=O)[C@@H](Cc2ccccc2)NC(=O)[C@H](CCCCN)NC(=O)[C@@H](Cc2ccc(O)cc2)NC(=O)CSC[C@H](C(N)=O)NC(=O)CNC1=O`, the values for the IC50 in test [2], in test [7] and in test [6] were 0.24 µM, 1.1 µM and 1.02 µM, respectively. In test [3], the deltapIC50 is -0.43. In addition, the pIC50 was found to be 5.95 in test [4] and 5.52 in test [8].
